Experimental data taken from article PMC8542630 (Cell chemical biology, 2021).

Assays:
[1] = target: Hs-dynein 1 (Homo sapiens, UniProt Q14204); assay: Radioactive ATPase assay, microtubule-stimulated ATPase activity of Hs-dynein 1; type: biochemical
Method in brief: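 Radioactive ATPase assay with Hs-dynein 1 (His6, aa 1320–4646; 30 nM) in the presence of microtubules. Reaction time was 45 min, and rates with test compound were normalised to DMSO control.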

[2] = target: Sc-Dyn-lyso (Saccharomyces cerevisiae, UniProt P36022); assay: NADH-coupled steady-state ATPase assay, Sc-Dyn-lyso; type: biochemical, S. cerevisiae
Method in brief: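 Ten-dose DMSO serial dilution of test compound (stock top 4 mM) was preincubated 10 min at RT. MgATP (10 mM stock) started the reaction, and NADH fluorescence slopes were converted via an ADP standard curve.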

[3] = target: GFP-Sc-Dyn AAA4 E/Q (E2819Q) (Saccharomyces cerevisiae, UniProt P36022, E2819Q); assay: NADH-coupled steady-state ATPase assay, GFP-Sc-Dyn AAA4 E/Q mutant; type: biochemical, S. cerevisiae
[4] = target: GFP-Sc-Dyn AAA4 E/Q (E2819Q); assay: as above; type: biochemical, S. cerevisiae; details: 1 mM MgATP, n=3
[5] = target: T1, Sc-Dyn-lyso (Saccharomyces cerevisiae, UniProt P36022); assay: Microscale thermophoresis; type: binding, S. cerevisiae
T1 sequence (P36022 1758-2992 limits assumed): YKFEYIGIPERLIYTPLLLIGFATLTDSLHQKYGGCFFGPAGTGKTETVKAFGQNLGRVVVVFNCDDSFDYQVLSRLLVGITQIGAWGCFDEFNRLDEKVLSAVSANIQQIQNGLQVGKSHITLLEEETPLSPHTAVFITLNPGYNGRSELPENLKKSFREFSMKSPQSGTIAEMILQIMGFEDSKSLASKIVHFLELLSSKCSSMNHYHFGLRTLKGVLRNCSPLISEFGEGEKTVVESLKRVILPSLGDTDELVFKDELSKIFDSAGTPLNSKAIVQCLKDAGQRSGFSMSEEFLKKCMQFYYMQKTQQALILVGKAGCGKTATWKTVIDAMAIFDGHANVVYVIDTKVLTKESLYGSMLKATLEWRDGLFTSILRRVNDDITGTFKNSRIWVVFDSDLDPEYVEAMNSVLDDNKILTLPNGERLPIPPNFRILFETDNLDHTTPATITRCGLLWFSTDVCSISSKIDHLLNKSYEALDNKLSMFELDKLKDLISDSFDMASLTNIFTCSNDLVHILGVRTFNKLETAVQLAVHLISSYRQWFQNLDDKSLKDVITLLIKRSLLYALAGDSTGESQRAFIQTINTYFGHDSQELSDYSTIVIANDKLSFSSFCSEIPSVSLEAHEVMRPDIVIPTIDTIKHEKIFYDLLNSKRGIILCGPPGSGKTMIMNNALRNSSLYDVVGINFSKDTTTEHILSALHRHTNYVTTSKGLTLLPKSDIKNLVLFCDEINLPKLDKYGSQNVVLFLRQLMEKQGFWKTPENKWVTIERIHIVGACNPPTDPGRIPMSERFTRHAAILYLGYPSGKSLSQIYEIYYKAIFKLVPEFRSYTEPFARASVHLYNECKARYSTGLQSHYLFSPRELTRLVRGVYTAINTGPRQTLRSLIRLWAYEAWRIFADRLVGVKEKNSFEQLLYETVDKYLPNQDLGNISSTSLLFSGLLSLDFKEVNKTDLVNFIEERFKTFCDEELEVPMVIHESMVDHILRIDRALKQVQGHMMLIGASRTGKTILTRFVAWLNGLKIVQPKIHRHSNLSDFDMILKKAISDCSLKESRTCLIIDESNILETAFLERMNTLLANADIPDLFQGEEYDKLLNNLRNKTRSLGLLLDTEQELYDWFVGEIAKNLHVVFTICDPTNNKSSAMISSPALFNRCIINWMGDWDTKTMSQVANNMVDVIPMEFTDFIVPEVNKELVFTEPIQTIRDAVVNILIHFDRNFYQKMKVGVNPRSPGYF
T1 sequence (P36022 3301-4092 limits assumed): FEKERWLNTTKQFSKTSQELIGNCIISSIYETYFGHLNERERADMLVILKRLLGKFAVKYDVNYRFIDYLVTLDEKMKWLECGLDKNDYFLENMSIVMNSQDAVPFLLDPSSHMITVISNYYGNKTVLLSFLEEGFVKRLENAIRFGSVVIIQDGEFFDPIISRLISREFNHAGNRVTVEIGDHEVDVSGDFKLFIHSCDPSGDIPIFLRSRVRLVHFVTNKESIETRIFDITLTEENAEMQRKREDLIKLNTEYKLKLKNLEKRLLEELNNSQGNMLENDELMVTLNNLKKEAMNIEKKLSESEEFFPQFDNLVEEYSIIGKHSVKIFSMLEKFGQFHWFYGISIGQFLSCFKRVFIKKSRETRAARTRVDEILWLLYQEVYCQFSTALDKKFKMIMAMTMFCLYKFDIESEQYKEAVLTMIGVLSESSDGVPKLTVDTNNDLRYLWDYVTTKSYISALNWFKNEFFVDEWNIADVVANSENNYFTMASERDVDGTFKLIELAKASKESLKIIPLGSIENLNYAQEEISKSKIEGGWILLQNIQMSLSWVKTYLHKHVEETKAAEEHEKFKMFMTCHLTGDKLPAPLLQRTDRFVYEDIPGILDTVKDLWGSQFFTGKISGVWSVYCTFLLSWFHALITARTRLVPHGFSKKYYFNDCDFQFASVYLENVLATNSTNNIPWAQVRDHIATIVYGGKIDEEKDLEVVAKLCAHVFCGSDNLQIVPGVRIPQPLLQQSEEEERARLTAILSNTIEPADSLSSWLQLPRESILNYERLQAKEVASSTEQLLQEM

[6] = target: GFP-Sc-Dyn V2391S/M2732S (AAA3_V-S/AAA4_M-S) (Saccharomyces cerevisiae, UniProt P36022, M2732S/V2391S); assay: Microscale thermophoresis; type: binding
[7] = target: Sc-Dyn-lysoMut (AAA1 E/Q) (Saccharomyces cerevisiae, UniProt P36022, E1849Q); assay: Microscale thermophoresis; type: binding, S. cerevisiae
[8] = target: GFP-Sc-Dyn (Saccharomyces cerevisiae, UniProt P36022); assay: Microscale thermophoresis; type: binding, S. cerevisiae; details: for FNorm, GFP-Sc-Dyn (MST) / ΔFNorm, GFP-Sc-Dyn (MST): mean ± SD; for FNorm, GFP-Sc-Dyn (MST): n=3; for ΔFNorm, GFP-Sc-Dyn (MST): absence of AMPPNP, n=5

Hs-dynein 1, sequence (Q14204 1320-4646): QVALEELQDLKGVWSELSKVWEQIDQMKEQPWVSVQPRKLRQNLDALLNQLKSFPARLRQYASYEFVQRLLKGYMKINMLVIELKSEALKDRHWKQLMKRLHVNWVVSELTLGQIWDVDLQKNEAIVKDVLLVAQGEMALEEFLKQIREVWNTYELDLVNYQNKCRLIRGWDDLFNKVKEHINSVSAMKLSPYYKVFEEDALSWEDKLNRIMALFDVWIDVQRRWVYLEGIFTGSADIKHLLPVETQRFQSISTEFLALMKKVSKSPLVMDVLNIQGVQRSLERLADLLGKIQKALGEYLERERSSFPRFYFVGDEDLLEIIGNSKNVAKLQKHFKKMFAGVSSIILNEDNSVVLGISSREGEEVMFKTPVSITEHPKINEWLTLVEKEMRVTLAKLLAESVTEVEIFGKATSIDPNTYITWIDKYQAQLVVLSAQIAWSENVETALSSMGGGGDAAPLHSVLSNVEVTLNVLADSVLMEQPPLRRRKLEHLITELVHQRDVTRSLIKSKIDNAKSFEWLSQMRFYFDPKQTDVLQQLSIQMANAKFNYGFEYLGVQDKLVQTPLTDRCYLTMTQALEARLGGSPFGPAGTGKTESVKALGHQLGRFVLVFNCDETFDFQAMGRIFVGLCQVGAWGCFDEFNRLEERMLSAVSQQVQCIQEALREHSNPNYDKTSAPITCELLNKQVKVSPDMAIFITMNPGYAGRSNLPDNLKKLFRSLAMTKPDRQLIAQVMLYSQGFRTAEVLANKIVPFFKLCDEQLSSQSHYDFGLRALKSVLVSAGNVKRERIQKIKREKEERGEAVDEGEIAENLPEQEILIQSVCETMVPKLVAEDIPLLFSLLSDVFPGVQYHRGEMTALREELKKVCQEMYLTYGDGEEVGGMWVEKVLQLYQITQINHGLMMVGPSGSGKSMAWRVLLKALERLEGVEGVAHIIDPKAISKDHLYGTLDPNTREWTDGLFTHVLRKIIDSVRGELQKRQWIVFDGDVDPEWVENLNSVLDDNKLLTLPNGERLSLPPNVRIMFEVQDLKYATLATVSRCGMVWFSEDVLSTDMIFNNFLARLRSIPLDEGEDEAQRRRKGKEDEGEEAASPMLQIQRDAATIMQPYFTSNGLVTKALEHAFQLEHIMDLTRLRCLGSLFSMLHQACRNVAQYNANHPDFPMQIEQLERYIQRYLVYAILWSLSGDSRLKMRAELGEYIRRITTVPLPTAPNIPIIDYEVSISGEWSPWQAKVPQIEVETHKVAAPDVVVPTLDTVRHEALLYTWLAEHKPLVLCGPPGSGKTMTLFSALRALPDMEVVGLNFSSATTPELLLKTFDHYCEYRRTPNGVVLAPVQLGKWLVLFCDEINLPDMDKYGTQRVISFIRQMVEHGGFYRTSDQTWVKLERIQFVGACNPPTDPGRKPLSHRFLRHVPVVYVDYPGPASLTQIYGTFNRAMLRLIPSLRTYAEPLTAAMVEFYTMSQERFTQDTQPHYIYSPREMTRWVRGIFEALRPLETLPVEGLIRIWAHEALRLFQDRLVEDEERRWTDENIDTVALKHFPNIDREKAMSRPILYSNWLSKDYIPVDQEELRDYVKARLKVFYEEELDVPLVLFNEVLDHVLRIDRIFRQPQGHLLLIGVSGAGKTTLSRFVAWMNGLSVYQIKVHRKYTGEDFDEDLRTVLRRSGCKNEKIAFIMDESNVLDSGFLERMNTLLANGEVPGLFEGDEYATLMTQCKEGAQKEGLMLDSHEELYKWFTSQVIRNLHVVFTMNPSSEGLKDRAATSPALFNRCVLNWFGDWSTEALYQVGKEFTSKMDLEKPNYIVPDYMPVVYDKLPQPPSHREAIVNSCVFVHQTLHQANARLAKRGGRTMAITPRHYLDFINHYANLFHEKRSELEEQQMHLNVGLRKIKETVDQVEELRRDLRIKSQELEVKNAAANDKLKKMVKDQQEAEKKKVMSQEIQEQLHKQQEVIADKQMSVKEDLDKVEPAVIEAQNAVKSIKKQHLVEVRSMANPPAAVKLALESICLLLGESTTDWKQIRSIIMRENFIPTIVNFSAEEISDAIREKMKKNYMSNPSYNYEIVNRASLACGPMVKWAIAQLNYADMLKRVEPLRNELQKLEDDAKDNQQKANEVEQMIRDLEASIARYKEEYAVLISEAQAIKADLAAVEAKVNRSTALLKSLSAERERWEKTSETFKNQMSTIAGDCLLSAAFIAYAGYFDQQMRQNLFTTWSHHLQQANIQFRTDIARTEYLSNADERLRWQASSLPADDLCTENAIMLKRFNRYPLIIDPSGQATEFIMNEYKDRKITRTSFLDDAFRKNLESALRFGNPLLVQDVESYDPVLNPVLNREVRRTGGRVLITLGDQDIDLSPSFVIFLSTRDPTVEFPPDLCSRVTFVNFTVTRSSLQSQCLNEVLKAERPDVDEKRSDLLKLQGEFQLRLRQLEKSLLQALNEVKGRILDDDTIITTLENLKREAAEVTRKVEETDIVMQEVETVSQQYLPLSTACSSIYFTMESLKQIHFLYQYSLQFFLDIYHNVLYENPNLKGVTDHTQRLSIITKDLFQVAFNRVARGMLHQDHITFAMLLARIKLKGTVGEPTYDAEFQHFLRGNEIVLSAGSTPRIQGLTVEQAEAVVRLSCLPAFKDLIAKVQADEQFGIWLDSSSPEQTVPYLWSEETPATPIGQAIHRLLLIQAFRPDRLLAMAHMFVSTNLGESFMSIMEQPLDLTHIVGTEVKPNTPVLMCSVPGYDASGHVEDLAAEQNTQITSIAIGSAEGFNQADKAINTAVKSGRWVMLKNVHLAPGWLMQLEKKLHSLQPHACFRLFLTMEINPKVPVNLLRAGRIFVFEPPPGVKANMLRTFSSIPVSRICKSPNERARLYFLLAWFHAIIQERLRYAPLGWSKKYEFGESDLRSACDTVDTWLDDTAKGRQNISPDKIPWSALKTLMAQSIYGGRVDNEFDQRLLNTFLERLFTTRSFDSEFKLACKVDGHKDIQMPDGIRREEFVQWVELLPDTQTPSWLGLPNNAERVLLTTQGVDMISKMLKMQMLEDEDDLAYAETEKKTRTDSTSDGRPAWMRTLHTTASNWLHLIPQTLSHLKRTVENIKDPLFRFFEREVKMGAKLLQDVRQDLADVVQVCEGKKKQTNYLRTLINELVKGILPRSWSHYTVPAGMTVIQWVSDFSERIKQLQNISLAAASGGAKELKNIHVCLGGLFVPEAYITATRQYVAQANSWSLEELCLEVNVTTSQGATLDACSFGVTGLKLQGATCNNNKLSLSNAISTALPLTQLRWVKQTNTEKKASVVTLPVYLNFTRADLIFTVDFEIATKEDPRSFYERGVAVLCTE

N#Cc1c(C2(c3ccc(Cl)cc3)CC2)nn2c(=O)c(Oc3cccc(Br)c3)c[nH]c12 [compound 20, 6-(3-bromophenoxy)-2-[1-(4-chlorophenyl)cyclopropyl]-7-oxo-4H-pyrazolo[1,5-a]pyrimidine-3-carbonitrile]
IC50 [1]: ~10 µM
IC50 [2]: 15 ± 3.1 µM
IC50 [3]: 2.9 ± 0.3 µM
IC50 fold lower than that of GFP-Sc-Dyn, AAA4 E/Q mutant [4]: ~ 5 fold
EC50 [5]: 22 ± 5.3 µM
EC50 [6]: > 100 µM
EC50 [7]: 34 ± 11 µM
FNorm, GFP-Sc-Dyn (MST) ([8]; 12.5 μM compound, AMPPNP 100 μM): 0.8 ± 2
FNorm, GFP-Sc-Dyn (MST) ([8]; 12.5 μM compound, AMPPNP 1 mM): 1.9 ± 1.2
ΔFNorm, GFP-Sc-Dyn (MST) ([8]; 12.5 μM compound): 3.0 ± 5.0
FNorm, GFP-Sc-Dyn (MST) ([8]; 25 μM compound, AMPPNP 100 μM): 2.4 ± 2.3
FNorm, GFP-Sc-Dyn (MST) ([8]; 25 μM compound, AMPPNP 1 mM): 0.1 ± 1
ΔFNorm, GFP-Sc-Dyn (MST) ([8]; 25 μM compound): 6.7 ± 5.2
ΔFNorm lower than that of the WT control ([8]; 50 μM compound 20, AMPPNP 1 mM): ~ 93%
FNorm, GFP-Sc-Dyn (MST) ([8]; 50 μM compound, AMPPNP 100 μM): 9.3 ± 2.3
FNorm, GFP-Sc-Dyn (MST) ([8]; 50 μM compound, AMPPNP 1 mM): 1.2 ± 2
ΔFNorm, GFP-Sc-Dyn (MST) ([8]; 50 μM compound): 16 ± 2.8
EC50 ([8]; EC50, binding to GFP-Sc-Dyn (MST), mean ± 95% CI, n=9, Figures 5D-E): 70 ± 31 µM
EC50 ([8]; EC50, binding to WT GFP-Sc-Dyn (MST), mean ± 95% CI, n=4, Figure 5N, compared with V2391S/M2732S mutant): 36 ± 7.8 µM
Hill slope, binding to GFP-Sc-Dyn (MST) ([8]; mean ± 95% CI, n=9): 1.7 ± 0.6
